Columns and labels:
[1] = test system: human; test: concentration in expired air after dosing; negative times count back from the end of exposure; conditions: dosed: dichloromethane, inhalation, duration: 6 hr, male
Summary of the method: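 Data points giving concentration or amount against time came from published in vivo toxicokinetic studies and from two structured collections. PubMed searching, classifier screening and manual review located the studies. Most points were digitised from plot screenshots using WebPlotDigitizer, the rest were copied from tables, and all keep their reported units.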

[2] = test system: rat; test: concentration in blood after dosing; negative times count back from the end of exposure; conditions: dosed: n-hexane, 3000 ppm, inhalation, duration: 6 hr
[3] = test system: rat; test: concentration in blood after dosing; conditions: dosed: 1,2-Dichloroethane, 100 mg/kg, oral, male, Wistar

[C-]#[O+] [carbon monoxide]
concentration in expired air [ppm], [1]
Conditions | 100 ppm | 350 ppm
0.083 h | 17.1 | 34.6
0.25 h | 16.2 | 32.5
0.5 h | 15.8 | 32.6
1 h | 15.7 | 33.3
1.5 h | 14.9 | 32.3
2 h | 14.6 | 30.9
3 h | 11.8 | 26.8
4 h | 10.8 | 25.1
6 h | 10 | 21.2
8 h | 9.1 | 16.9
16 h | 6.8 | 11.8
24 h | 4.3 | 5.6

concentration in expired air [ppm], [1], during exposure
Conditions | -36 s | -6 h | -5.75 h | -5.5 h | -5 h | -4.5 h | -4 h | -3 h | -2 h | -1 h
100 ppm | 16.8 | 3.8 | 5.3 | 5.8 | 7 | 8.1 | 9 | 10.7 | 13.1 | 15.3
350 ppm | 36.1 | 4.2 | 6.5 | 7.6 | 10.5 | 13.3 | 16.1 | 20.9 | 25.9 | 31.1

CCCCCC [n-hexane]
[2]
Conditions | concentration in blood [ng/mL]
0.4718 h | 2220
0.9831 h | 1920
1.99 h | 1370
4.003 h | 65.6
5.974 h | 42.2
7.994 h | 59.3
29 s | 8420

[2], during exposure
Conditions | concentration in blood [ng/mL]
-6 h | 20.3
-5.509 h | 7900
-5.025 h | 8530
-4.008 h | 9820
-3.002 h | 9010
-2.005 h | 9720

ClCCCl [1,2-Dichloroethane]
[3]
Conditions | concentration in blood [ng/mL]
0.1036 h | 52400
0.1179 h | 13300
0.132 h | 43800
0.1651 h | 12600
0.1867 h | 44200
0.1921 h | 12300
0.2321 h | 11400
0.2347 h | 43700
0.2763 h | 39500
0.2876 h | 11900
0.3244 h | 38100
0.3422 h | 11800
0.3792 h | 37800
0.3969 h | 11700
0.4271 h | 38800
0.4374 h | 11200
0.5094 h | 37200
0.5261 h | 10800
0.7703 h | 31800
0.7778 h | 9360
1.018 h | 25700
1.028 h | 6280
1.518 h | 20100
1.525 h | 4200
2.019 h | 14600
2.026 h | 4360
2.519 h | 10500
2.525 h | 3610
3.016 h | 1910
3.027 h | 7170
3.517 h | 2720
3.527 h | 4850
4.013 h | 3030
4.015 h | 1450
4.508 h | 862
4.52 h | 1720
5.001 h | 703
5.014 h | 1210
145 s | 5240
247 s | 58200
291 s | 10900

Source: EPA's CvTdb concentration-time database
